This is an account of results in ChEMBL document CHEMBL1926588, “Sulfur and selenium derivatives of quinazoline and pyrido[2,3-d]pyrimidine: synthesis and study of their potential cytotoxic activity in vitro” (Eur J Med Chem, 2012).

The subject of one data set is CCRF-CEM. Briefly: Cytotoxicity against human CCRF-CEM cells after 72 hrs by MTT assay. The data set is classed as functional. Conditions: for CC50: read-out: LC50 (the source's name). The essentials:
(§1)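 MTT read-out after 72 h exposure at 37 °C in humidified 5% CO2, with five concentrations between 0.01 and 100. GI50 is 50% growth reduction versus untreated controls, TGI is complete growth inhibition, and LC50 is the concentration killing 50% of cells. Minimum three independent experiments.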
For orientation: Tetrazolium dyes change colour on reduction, which living cells bring about.

The subject of a further data set is HT-29. As to the kind of experiment: Cytotoxicity against human HT-29 cells after 72 hrs by MTT assay. Conditions: HT-29, 72 h; for CC50: read-out: LC50 (the source's name). The data set is classed as functional. The essentials: as §1
Data set [1] in a line: Cytotoxicity against human HTB-54 cells after 72 hrs by MTT assay. In kind it is functional. The settings on record: HTB-54, 72 h; for CC50: read-out: LC50 (the source's name). The essentials:
as §1

For another data set, the system named is MCF7. Briefly: Cytotoxicity against human MCF7 cells after 72 hrs by MTT assay. In kind it is functional. The settings on record: MCF7, 72 h. An outline of the steps:
as §1

A short description of data set [2]: Cytotoxicity against human 184B5 cells after 72 hrs by MTT assay. In kind it is cell-based. Conditions: for GI50 at 72 h: 184B5 cells; for LC50 / TGI: 184b5, 72 h. The essentials: as §1
Data set [3] is described as follows: Cytotoxicity against human BEAS2B cells after 72 hrs by MTT assay. The data set is classed as cell-based, BEAS-2B. The settings on record: for GI50 at 72 h: BEAS2B cells; for LC50 / TGI: beas-2b, 72 h. The essentials: as §1

Molecules are shown by their SMILES. Bounds are passed on as bounds.

By GI50 is commonly meant the concentration giving 50% growth inhibition. Low values mean more potent growth inhibition, high ones less potent growth inhibition. The term TGI denotes the concentration at which net growth stops. Low readings indicate greater sensitivity of the cells, high ones lower sensitivity of the cells. A word on the LC50: it is the concentration lethal to half of the exposed cells or organisms. Regarding `CCCCC[Se]c1nc([Se]CCCCC)c2ccccc2n1`, the GI50 in the data set with CCRF-CEM was 65.7 µM; in the data set on HT-29, over 100 µM; in data set [1] it was over 100 µM; in the data set on MCF7, 38.4 µM. The TGI with CCRF-CEM was over 100 µM; in the data set on HT-29, over 100 µM; in data set [1], over 100 µM; in the data set on MCF7 it was 95.1 µM; in data set [2] it was over 100 µM; in data set [3] it was over 100 µM. Also, the CC50 (in the data set with CCRF-CEM; with HT-29; in data set [1]) was over 100 µM in each case. Also, the LC50 (in the data set on MCF7; in data set [2]; in data set [3]) was over 100 µM in each case. Moreover, the GI50 at 72 h is 71.3 µM in data set [2] and over 100 µM in data set [3].

Consider `CCCCC[Se]c1nc(N)c2cccnc2n1`, for which the GI50 in the data set with CCRF-CEM was found to be 12.9 µM; in the data set with HT-29, 5.91 µM; in data set [1] it was 8.78 µM; with MCF7, 22.7 µM. The concentration for total growth inhibition (TGI) was 42.8 µM in the data set with CCRF-CEM; 20 µM with HT-29; 51 µM in data set [1]; 53.8 µM in the data set with MCF7; 40.23 µM in data set [2]; 44.89 µM in data set [3]. The CC50 in the data set with CCRF-CEM amounted to 72.6 µM; in the data set on HT-29, 62.1 µM; in data set [1] it was 98.5 µM. Further, the LC50 with MCF7 was 85 µM; in data set [2], 70.14 µM; in data set [3], 73.48 µM. Also, the concentration for 50% growth inhibition (GI50) at 72 h in data set [2] turned out to be 10.3 µM; in data set [3], 16.3 µM.

For `CCCCCSc1nc(NCc2ccc([Se]C)cc2)c2ccccc2n1`, the GI50 with CCRF-CEM is over 100 µM; with HT-29, 14.4 µM; in data set [1], 19.8 µM; in the data set with MCF7, 13 µM. The TGI in the data set on CCRF-CEM is over 100 µM; in the data set with HT-29, over 100 µM; in data set [1], 50 µM; in the data set with MCF7, 75.2 µM; in data set [2], over 100 µM; in data set [3] it was over 100 µM. The CC50 in the data set on CCRF-CEM was over 100 µM; in the data set with HT-29, over 100 µM; in data set [1], 80.2 µM. The LC50 (in the data set with MCF7; in data set [2]; in data set [3]) was over 100 µM in each case. Further, the GI50 at 72 h in data set [2] was determined as 73 µM; in data set [3], 31.2 µM.

For `CSc1nc(NCc2ccccc2)c2ccccc2n1`, the GI50 in the data set with CCRF-CEM was 87.9 µM; with HT-29, 36.5 µM; in data set [1] it was 37.9 µM; in the data set with MCF7, 41.5 µM. Besides, the TGI is over 100 µM in the data set on CCRF-CEM; over 100 µM in the data set on HT-29; 82.3 µM in data set [1]; 82.8 µM in the data set on MCF7; over 100 µM in data set [2]; 88.24 µM in data set [3]. The CC50 (in the data set with CCRF-CEM; in the data set with HT-29; in data set [1]) was over 100 µM each time. The LC50 (with MCF7; in data set [2]; in data set [3]) was over 100 µM throughout. Also, the GI50 at 72 h in data set [2] came out at 28.9 µM; in data set [3] it was 38.9 µM.

Turning to `CSc1nc(NCCc2ccccc2)c2ccccc2n1`, the GI50 in the data set with CCRF-CEM amounted to 32.9 µM; in the data set on HT-29 it was 29.2 µM; in data set [1], 50.6 µM; in the data set with MCF7 it was 80.3 µM. In addition, the total growth inhibition concentration (TGI) in the data set on CCRF-CEM is 72.8 µM; in the data set on HT-29 it was 87.4 µM; in data set [1], over 100 µM; with MCF7 it was over 100 µM; in data set [2] it was 46.88 µM; in data set [3], 94.8 µM. Also, the CC50 (in the data set on CCRF-CEM; in the data set with HT-29; in data set [1]) was over 100 µM each time. For the same molecule, the 50% lethal concentration (LC50) was over 100 µM in the data set on MCF7, 88.58 µM in data set [2] and over 100 µM in data set [3]. The GI50 at 72 h in data set [2] came out at 8.3 µM; in data set [3], 41.9 µM.

With `[Se]=C=NCc1ccccc1` [BENZYLISOSELENOCYANATE], the GI50 in the data set on CCRF-CEM is 28.7 µM; with HT-29, 21 µM; in data set [1], 5.98 µM; with MCF7 it was 27.9 µM. Moreover, the TGI with CCRF-CEM was determined as 57.7 µM; in the data set with HT-29 it was 44.5 µM; in data set [1] it was 33.4 µM; in the data set on MCF7 it was 61.7 µM; in data set [2], 45.15 µM; in data set [3], 32.75 µM. For the same molecule, the figures for the CC50 (in the data set with CCRF-CEM; in the data set with HT-29; in data set [1]) were 86.7 µM, 68.1 µM and 66.1 µM, respectively. Further, the LC50 in the data set with MCF7 amounted to 95.5 µM; in data set [2], 74.86 µM; in data set [3], 69.59 µM. For the same molecule, the results for the concentration for 50% growth inhibition (GI50) at 72 h in data set [2] and in data set [3] were 15.5 µM and 4.1 µM, respectively.

For the molecule `[SeH]c1nc(NCc2ccccc2)c2cccnc2n1`, the GI50 in the data set with CCRF-CEM was 30.5 µM; with HT-29, 6.35 µM; in data set [1] it was over 100 µM; with MCF7, 0.03 µM. Also, the TGI is 68.9 µM with CCRF-CEM; 33.1 µM in the data set on HT-29; over 100 µM in data set [1]; over 100 µM in the data set on MCF7; 9.13 µM in data set [2]; over 100 µM in data set [3]. The CC50 (with CCRF-CEM; in the data set on HT-29; in data set [1]) was over 100 µM throughout. The LC50 (with MCF7; in data set [2]; in data set [3]) was over 100 µM each time. For the same molecule, the GI50 at 72 h in data set [2] turned out to be 3.7 µM; in data set [3] it was 8.4 µM.

`CSc1nc(NCCCCCO)c2cccnc2n1`: the GI50 is over 100 µM in the data set with CCRF-CEM, 63.9 µM in the data set on HT-29, over 100 µM in data set [1] and 48.9 µM with MCF7. The total growth inhibition concentration (TGI) (in the data set with CCRF-CEM; in the data set on HT-29; in data set [1]; in the data set with MCF7; in data set [2]; in data set [3]) was over 100 µM in each case. The CC50 (in the data set with CCRF-CEM; with HT-29; in data set [1]) was over 100 µM throughout. Also, the median lethal concentration (LC50) (in the data set with MCF7; in data set [2]; in data set [3]) was over 100 µM each time. Besides, the GI50 at 72 h in data set [2] and in data set [3] was over 100 µM in each case.

Consider `C[Se]c1nc(N)c2cccnc2n1`, for which the GI50 in the data set on CCRF-CEM is 68.4 µM; with HT-29, 44.1 µM; in data set [1], 78.2 µM; in the data set with MCF7 it was 43 µM. In addition, the TGI in the data set on CCRF-CEM is over 100 µM; in the data set with HT-29 it was 77.3 µM; in data set [1] it was over 100 µM; with MCF7, over 100 µM; in data set [2], 87.15 µM; in data set [3], 90.81 µM. Moreover, the CC50 (with CCRF-CEM; in the data set with HT-29; in data set [1]) was over 100 µM each time. In addition, the LC50 (with MCF7; in data set [2]; in data set [3]) was over 100 µM throughout. For the same molecule, the values for the GI50 at 72 h in data set [2] and in data set [3] were 45.5 µM and 39.7 µM, respectively.
